This is an account of results in ChEMBL document CHEMBL1135652, “Novel soluble cationic trans-diaminedichloroplatinum(II) complexes that are active against cisplatin resistant ovarian cancer cell lines” (J Med Chem, 2002).

Where “and” joins values, the source holds several entries; their conditions need not be identical. Identical values can stand only once.

A short description of test [1]: Resistant factor was measured as IC50 41M/ IC50 41McisR. The class given is functional.
Test [2] concerns A2780cisR. Put plainly: Resistant factor was measured as […]. The test is classed as functional, cell-based.
Test [3] can be described thus: Resistant factor was measured as IC50 CH1/ IC50 CH1cisR. The class given is functional.
Test [4] concerns 41M. Put plainly: cytotoxicity against 41M cells incubated for 24 hr in MTT assay. The class given is functional, cell-based, Homo sapiens. The method, boiled down:
(§1)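 Cisplatin-sensitive/resistant ovarian cancer line pairs; platinum complexes dissolved in 10 mM NaClO4 in water (1 mg/mL stock, fresh), added to cultures at final 0–200 μM for 24 h. Survival by MTT, absorbance at 520 nm; IC50 (concentration giving 50% cell killing) taken from % survival vs concentration curves. Quadruplicate experiments.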

The subject of test [5] is 41M. Put plainly: cytotoxicity against 41McisR cells incubated for 24 hr in MTT assay. The class given is functional, cell-based, Homo sapiens. An outline of the steps: as §1
In test [6] the test system is A2780cisR. Put plainly: cytotoxicity against A2780cisR cells incubated for 24 hr in MTT assay. The class given is functional, cell-based, Homo sapiens. The method, boiled down: as §1
For orientation: Formazan colour is commonly taken as a measure of viable cells.

The subject of a further test is A2780. Put plainly: cytotoxicity against A2780 cells incubated for 24 hr in MTT assay. The class given is functional, cell-based, Homo sapiens. An outline of the steps:
as §1

Test [7] deals with CH1. Put plainly: cytotoxicity against CH1cisR cells incubated for 24 hr in MTT assay. The test is classed as functional, cell-based, Homo sapiens. An outline of the steps:
as §1

In test [8] the test system is CH1. Put plainly: cytotoxicity against CH1 cells incubated for 24 hr in MTT assay. The test is classed as functional, cell-based, Homo sapiens. An outline of the steps: as §1

A word on the IC50: it is the midpoint of a concentration-inhibition curve. A low value points to greater potency.

On to “trans-ptcl2(IPA)(pz) [listing 1 of 2 here]”, for which the RF in test [1] was determined as 3.2; with A2780cisR [2], 2.1; in test [3] it was 5.

On to “trans-ptcl2(NH3)(pz) [listing 1 of 2 here]”, for which the RF in test [1] was 3 and 2.4; in [3], 2.8 and 2.

Regarding TRANSPLATIN, the half-maximal inhibitory concentration (IC50) with 41M [4], with 41M [5], with A2780cisR [6], in the test with A2780, with CH1 [7] and in the test with CH1 [8] was above 200 µM throughout.

For “trans-ptcl2(pip)(pz) [listing 1 of 2 here]”, the RF came to 3.2 in test [1], 3.6 in the test with A2780cisR [2] and 3.9 in [3].

Turning to “trans-ptcl2(pip)(pz) [listing 2 of 2 here]”, the half-inhibitory concentration (IC50) in the test with 41M [4] was determined as 37 µM; with 41M [5], 118 µM; with A2780cisR [6], 64 µM; in the test on A2780, 18 µM; in the test on CH1 [7], 85 µM; in the test on CH1 [8], 22 µM.

Take “trans-ptcl2(n-butyl amine)(pz) [listing 1 of 2 here]”: the RF amounted to 1.5 in test [1], 1.8 in the test with A2780cisR [2] and 1.1 in test [3].

CISPLATIN [listing 1 of 2 here]: the IC50 in the test with 41M [4] was 26 µM; in the test on 41M [5], 107 µM; with A2780cisR [6], 38 µM; with A2780, 2.2 µM; in the test with CH1 [7] it was 23 µM; in the test on CH1 [8] it was 6 µM.

In the case of “trans-ptcl2(picoline)(pz) [listing 1 of 2 here]”, the half-inhibitory concentration (IC50) stood at 45 µM in the test on 41M [4]; 147 µM in the test with 41M [5]; 24 µM in the test with A2780cisR [6]; 10 µM in the test on A2780; 42 µM in the test on CH1 [7]; 16 µM in the test with CH1 [8].

With “trans-ptcl2(IPA)(pz) [listing 2 of 2 here]”, the concentration for half-maximal inhibition (IC50) is 38 µM in the test on 41M [4]; 122 µM with 41M [5]; 30 µM in the test on A2780cisR [6]; 14 µM with A2780; 50 µM in the test on CH1 [7]; 10 µM in the test with CH1 [8].

With “trans-ptcl2(n-butyl amine)(pz) [listing 2 of 2 here]”, the IC50 in the test with 41M [4] turned out to be 32 µM; in the test on 41M [5], 48 µM; with A2780cisR [6] it was 28 µM; in the test on A2780 it was 16 µM; in the test with CH1 [7], 19 µM; with CH1 [8], 17 µM.

In the case of CISPLATIN [listing 2 of 2 here], the RF in [1] came out at 4.1; in the test with A2780cisR [2], 17.3; in test [3], 3.8.

For the substance “trans-ptcl2(NH3)(pz) [listing 2 of 2 here]”, the half-maximal inhibitory concentration (IC50) in the test on 41M [4] was 52 µM and 46 µM; in the test on 41M [5], 155 µM and 112 µM; with A2780cisR [6], 44 µM and 25 µM; in the test on A2780, 5 µM and 10 µM; with CH1 [7] it was 34 µM and 56 µM; in the test on CH1 [8], 12 µM and 28 µM.

Take “trans-ptcl2(picoline)(pz) [listing 2 of 2 here]”: the values for the RF (in test [1]; with A2780cisR [2]; in test [3]) were 3.3, 2.4 and 2.6, respectively.
